Published values pooled from the literature.
Each line is one published result; the experiments were not run side by side. In brackets after ≈: the same amount, converted by molar mass.
Organism: Mycobacterium tuberculosis

Structure (SMILES) | effect on | strain | time | endpoint | value
CCCCCCC#Cc1cncc(-c2nnc(SCc3ccc([N+](=O)[O-])o3)n2C)c1 | microbial growth | ERDMAN | – | IC90 | 240 nM
Cc1ccc(NC(=O)c2cccc(C(F)(F)F)c2)cc1Nc1nccn1-c1cc(NN2CCN(C)CC2)ncn1 | microbial growth | H37RV | – | MIC50 | 9.67 µM (≈ 5.33 µg/mL)
COc1nc2ccc(Br)cc2cc1[C@@H](c1ccccc1)[C@@](O)(CCN(C)C)c1cccc2ccccc12 | microbial growth | H37RV | – | MIC90 | 0.05 µM (≈ 0.0278 µg/mL)
CCCCCCC#Cc1cncc(-c2nnc(SCc3ccc(Cl)c(F)c3)n2C)c1 | microbial growth | ERDMAN | – | IC90 | 13000 nM
COC(=O)c1cc(-c2cccc(NC(=O)Nc3ccc(F)cc3F)c2)on1 | microbial growth | ATCC27294 H37RV | 7 days | MIC | 1 µg/mL (≈ 2.68 µM)
CC[C@@H](CO)NCCN[C@@H](CC)CO | microbial growth | H37RV | – | IC90 | 4610 nM
NNC(=O)c1ccncc1 | microbial growth | – | – | IC50 | 120 nM
O=[N+]([O-])c1cc2cc3ccc4oc([N+](=O)[O-])cc4c3cc2o1 | microbial killing | H37RV | – | MBC | 0.062 µg/mL
O=C(C[n+]1cn(Cc2cccc(Cn3c[n+](CC(=O)c4ccccc4)c4ccccc43)n2)c2ccccc21)c1ccccc1 | microbial killing | H37RV | 21 days | MBC | 100 µM
CC(N)(CO)C(=O)Nc1ccc(C(=O)Nc2ccnc(=O)[nH]2)cc1 (stereo not drawn) | microbial growth | H37RA | – | IC50 | > 100000 nM
O=[N+]([O-])c1ccc(/C=N/Nc2nc(Nc3ccccc3)nc(N3CCOCC3)n2)o1 | microbial killing | – | – | MBC | 1.6 µM
CCCCCCC#Cc1cncc(-c2nnc(SCc3ccc(Cl)cc3)n2C)c1 | microbial growth | – | – | IC50 | 850 nM
COC(=O)c1cc(-c2ccc(OC)c(NC(=O)Nc3ccc(Cl)c(Cl)c3)c2)on1 | microbial growth | ATCC27294 H37RV | 7 days | MIC | 8 µg/mL (≈ 18.3 µM)
CO[C@H]1/C=C/O[C@@]2(C)Oc3c(C)c(O)c4c(O)c(c(/C=N/N5CCN(C)CC5)c(O)c4c3C2=O)NC(=O)/C(C)=C\C=C\[C@H](C)[C@H](O)[C@@H](C)[C@@H](O)[C@@H](C)[C@H](OC(C)=O)[C@@H]1C | microbial growth | ERDMAN | – | IC90 | 35 nM
COC(=O)c1cc(-c2cccc(NC(=O)Nc3ccc(OC)cc3)c2)on1 | microbial growth | ATCC27294 H37RV | 7 days | MIC | 8 µg/mL (≈ 21.8 µM)
CCCCCCC#Cc1cncc(-c2nnc(Sc3ccc([N+](=O)[O-])cc3[N+](=O)[O-])n2C)c1 | microbial growth | ERDMAN | – | IC90 | 1200 nM
COC(=O)c1cc(-c2cccc(NC(=O)Nc3ccc(C(F)(F)F)cc3)c2)on1 | microbial growth | ATCC27294 H37RV | 7 days | MIC | 0.5 µg/mL (≈ 1.23 µM)
CNc1cc(-n2nc(C(=O)NCCN3C(C)CCCC3C)cc2Nc2cc(NC(=O)c3cncc(C(C)(C)C)c3)ccc2C)ncn1 (stereo not drawn) | microbial growth | H37RV | – | MIC50 | 0.11 µM (≈ 0.0703 µg/mL)
